Measurements from paper PMC4529372 (Biological psychiatry, 2015).

Tests used:
[1] = test system: hmGluR2/hCaR*; assay: fluorescence-based functional assay, HEK […] cells; type: cell-based, Homo sapiens; conditions: read-out: Effect; positive allosteric modulator; with 0.02 μM DCG-IV as agonist
[2] = molecular target: T1, Adenosine A3 (Homo sapiens, UniProt P0DMS8); assay: radioligand binding displacement; conditions: read-out: % inhibition at 10 μM
T1 sequence (P0DMS8 1-318): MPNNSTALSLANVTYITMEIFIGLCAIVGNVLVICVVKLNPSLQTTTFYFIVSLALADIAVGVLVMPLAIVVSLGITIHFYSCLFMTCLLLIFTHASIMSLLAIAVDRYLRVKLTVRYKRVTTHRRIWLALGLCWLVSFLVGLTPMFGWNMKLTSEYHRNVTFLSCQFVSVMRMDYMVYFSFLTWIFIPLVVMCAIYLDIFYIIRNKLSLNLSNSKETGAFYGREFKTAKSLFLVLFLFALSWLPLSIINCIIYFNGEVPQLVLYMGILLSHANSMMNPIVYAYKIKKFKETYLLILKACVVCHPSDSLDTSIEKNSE
Outline: (§1)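 Off-target screen by radioligand binding displacement, run per published methods with reference standards in each assay. […] Recombinant human targets were expressed in CHO-K1 cells (A3, dopamine transporter), Sf9 insect cells (α2A), CHO cells (DOP) and MDCK cells (norepinephrine transporter). IC50, where determined, came from non-linear least-squares regression.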

[3] = molecular target: Norepinephrine transporter (Homo sapiens, UniProt P23975); assay: radioligand binding displacement
Sequence of Norepinephrine transporter (P23975 whole entry): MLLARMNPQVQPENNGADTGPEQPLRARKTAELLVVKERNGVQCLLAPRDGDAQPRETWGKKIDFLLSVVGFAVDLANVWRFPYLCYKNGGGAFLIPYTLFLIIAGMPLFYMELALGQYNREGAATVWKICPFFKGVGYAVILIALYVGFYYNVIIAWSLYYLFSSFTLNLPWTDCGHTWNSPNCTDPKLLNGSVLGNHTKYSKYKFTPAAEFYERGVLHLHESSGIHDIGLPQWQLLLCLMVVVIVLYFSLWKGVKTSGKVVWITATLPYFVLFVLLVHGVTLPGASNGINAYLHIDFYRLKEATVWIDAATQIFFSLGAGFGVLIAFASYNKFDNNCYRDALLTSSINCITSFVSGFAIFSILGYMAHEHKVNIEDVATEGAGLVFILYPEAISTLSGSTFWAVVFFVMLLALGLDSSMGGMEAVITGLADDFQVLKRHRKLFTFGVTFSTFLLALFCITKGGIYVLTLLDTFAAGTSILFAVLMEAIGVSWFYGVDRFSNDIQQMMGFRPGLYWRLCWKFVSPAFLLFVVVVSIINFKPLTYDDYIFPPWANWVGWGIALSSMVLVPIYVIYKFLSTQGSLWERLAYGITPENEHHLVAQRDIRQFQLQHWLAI
Outline: as §1

EC50 [1]: 0.285 ± 0.02 µM
inhibition at 10 µM [2]: 51%
IC50 [3]: 4.73 µM
Compound: Cc1cc(-c2nc(CN3CCNCC3)no2)cc2c1C(=O)N(Cc1ccc(OC(F)(F)F)cc1)C2 [AZD8529, 7-methyl-5-(3-piperazin-1-ylmethyl-[1,2,4]oxadiazol-5-yl)-2-(4-trifluoromethoxybenzyl)-2,3-dihydroisoindol-1-one]
